From ChEMBL document CHEMBL1126276, “Synthesis and antimalarial properties of 1-imino derivatives of 7-chloro-3-substituted-3,4-dihydro-1,9(2H,10H)-acridinediones and related structures” (J Med Chem, 1992)

Columns and labels:
Plasmodium berghei [1] = assay: Antimalarial activity in Plasmodium berghei infected mice (Mus musculus) after 160 mg/kg subcutaneous dose; format: functional
How it was run: (§1)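 […] in mice infected with a normal drug-sensitive P. berghei strain. Compound dissolved or suspended in sesame or peanut oil, given as a single subcutaneous dose 72 h postinfection.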

Plasmodium berghei [2] = assay: Antimalarial activity in Plasmodium berghei infected mice (Mus musculus) after 320 mg/kg subcutaneous dose; format: functional; how it was run: as §1
Plasmodium berghei [3] = assay: (§2) Antimalarial activity in Plasmodium berghei infected mice (Mus musculus) after 20 mg/kg subcutaneous dose; format: functional; how it was run: as §1
Plasmodium berghei [4] = assay: Antimalarial activity was measured against mice (Mus musculus) infected with Plasmodium berghei by subcutaneous administration of 640 mg/kg dose; format: organism-based; parameters: dose 640 mg/kg, route subcutaneous; details: in vivo, sc; how it was run: as §1
Plasmodium berghei [5] = assay: Antimalarial activity was measured against mice (Mus musculus) infected with Plasmodium berghei by subcutaneous administration of 80 mg/kg dose; format: organism-based; parameters: dose 80 mg/kg, route subcutaneous; details: in vivo, sc; how it was run: as §1
Plasmodium berghei [6] = assay: (§3) Antimalarial activity in Plasmodium berghei infected mice (Mus musculus) after 80 mg/kg subcutaneous dose; format: functional; how it was run: as §1
Plasmodium berghei [7] = assay: Antimalarial activity Plasmodium berghei infected mice (Mus musculus) after 640 mg/kg subcutaneous dose; format: functional; how it was run: as §1
Plasmodium berghei [8] = assay: (§4) Antimalarial activity in Plasmodium berghei infected mice (Mus musculus) after 40 mg/kg subcutaneous dose; format: functional; how it was run: as §1
Plasmodium berghei [9] = assay: Antimalarial activity was measured against mice (Mus musculus) infected with Plasmodium berghei by subcutaneous administration of 40 mg/kg dose; format: organism-based; parameters: dose 40 mg/kg, route subcutaneous; details: in vivo, sc; how it was run: as §1
Plasmodium berghei [10] = assay: Antimalarial activity was measured against mice (Mus musculus) infected with Plasmodium berghei by subcutaneous administration of 20 mg/kg dose; format: organism-based; parameters: dose 20 mg/kg, route subcutaneous; details: in vivo, sc; how it was run: as §1
Plasmodium berghei [11] = assay: Antimalarial activity was measured against mice (Mus musculus) infected with Plasmodium berghei by subcutaneous administration of 160 mg/kg dose; format: organism-based; parameters: dose 160 mg/kg, route subcutaneous; details: in vivo, sc; how it was run: as §1
Plasmodium berghei [12] = assay: Antimalarial activity was measured against mice (Mus musculus) infected with Plasmodium berghei by subcutaneous administration of 320 mg/kg dose; format: organism-based; parameters: dose 320 mg/kg, route subcutaneous; details: in vivo, sc; how it was run: as §1
Plasmodium berghei [13] = assay: as §3; format: functional; remark: listed apart in the source
How it was run: (§5)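 Normal drug-sensitive P. berghei strain in mice. Compound dissolved or suspended in sesame or peanut oil, given parenterally as a single subcutaneous dose 72 h postinfection.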

Plasmodium berghei [14] = assay: (§6) Antimalarial activity in Plasmodium berghei infected mice (Mus musculus) after 10 mg/kg subcutaneous dose; format: functional; how it was run: as §5
Plasmodium berghei [15] = assay: Antimalarial activity in Plasmodium berghei infected mice (Mus musculus) after subcutaneous 320 mg/kg dose; format: functional; how it was run: as §5
Plasmodium berghei [16] = assay: (§7) Antimalarial activity in Plasmodium berghei infected mice (Mus musculus) after 5 mg/kg subcutaneous dose; format: functional; how it was run: as §1
Plasmodium berghei [17] = assay: Antimalarial activity in Plasmodium berghei infected mice (Mus musculus) after subcutaneous 160 mg/kg dose; format: functional; how it was run: as §5
Plasmodium berghei [18] = assay: as §6; format: functional; how it was run: as §1; remark: listed apart in the source
Plasmodium berghei [19] = assay: as §7; format: functional; how it was run: as §5; remark: listed apart in the source
Plasmodium berghei [20] = assay: Antimalarial activity in Plasmodium berghei infected mice (Mus musculus) after subcutaneous 640 mg/kg dose; format: functional; how it was run: as §5
Plasmodium berghei [21] = assay: as §2; format: functional; how it was run: as §5; remark: listed apart in the source
Plasmodium berghei [22] = assay: as §4; format: functional; how it was run: as §5; remark: listed apart in the source
Plasmodium berghei [23] = assay: Antimalarial activity in Plasmodium berghei infected mice (Mus musculus) after 640 mg/kg subcutaneous dose; format: functional; how it was run: as §1

Row | SMILES | Delta mean survival time (Plasmodium berghei [1]) | Delta mean survival time (Plasmodium berghei [3]) | Delta mean survival time (Plasmodium berghei [6]) | Delta mean survival time (Plasmodium berghei [8]) | No. of cured mice (Plasmodium berghei [15]) | No. of cured mice (Plasmodium berghei [17]) | No. of cured mice (Plasmodium berghei [20]) | No. of cured mice (Plasmodium berghei [22]) | also measured
1 | O=C1CC(c2ccc(Cl)cc2Cl)Cc2nc3c(Cl)cccc3c(O)c21 (stereo unspecified) | 1.3 | 0.3 | 5.3 | 1.3 | – | – | – | – | Delta mean survival time (Plasmodium berghei [2]): 4; No. of toxic deaths (Plasmodium berghei [4]): 4; No. of toxic deaths (Plasmodium berghei [5]): 1; Delta mean survival time (Plasmodium berghei [7]): 2; No. of toxic deaths (Plasmodium berghei [9]): 1; No. of toxic deaths (Plasmodium berghei [10]): 1; No. of toxic deaths (Plasmodium berghei [11]): 2; No. of toxic deaths (Plasmodium berghei [12]): 2
2 | CN(C)CCC/N=C1\CC(c2ccc(Cl)cc2Cl)Cc2nc3ccc(Cl)cc3c(O)c21 (stereo unspecified) | – | – | – | – | 5 | 5 | 5 | 5 | No. of cured mice (Plasmodium berghei [13]): 5; No. of cured mice (Plasmodium berghei [14]): 3; Delta mean survival time (Plasmodium berghei [16]): 7.4; Delta mean survival time (Plasmodium berghei [18]): 13.6; No. of cured mice (Plasmodium berghei [19]): 1; No. of cured mice (Plasmodium berghei [21]): 5
3 | CN(C)CCC/N=C1\CC(c2ccc(Cl)cc2Cl)Cc2nc3cc(Cl)ccc3c(O)c21 (stereo unspecified) | 13.8 | 2.8 | 12 | 6.3 | 5 | 4 | 3 | 1 | No. of toxic deaths (Plasmodium berghei [23]): 2
